Results published in ChEMBL document CHEMBL1144047, “Design and synthesis of diketopiperazine and acyclic analogs related to the caprazamycins and liposidomycins as potential antibacterial agents” (2008).
Values after ≈ are worked out from the molar mass of the structure shown.

What was measured:
Assay type in all cases: functional
[1] = test system: Bacillus subtilis; experiment: Antibacterial activity against Bacillus subtilis NRRLB-558 after 18 hrs by serial agar dilution method
Procedure, shortened: (§1)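 MIC determined by serial agar dilution on plain Mueller–Hinton agar; read after 18 h incubation at 37 °C.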

[2] = test system: Staphylococcus aureus; experiment: Antibacterial activity against MDR-Staphylococcus aureus MS9610 after 18 hrs by serial agar dilution method
Procedure, shortened: (§2)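 MIC by serial agar dilution on Mueller–Hinton agar (no supplement for staphylococci); plates read after 18 h incubation at 37 °C.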

[3] = test system: Mycolicibacterium smegmatis; experiment: Antibacterial activity against Mycobacterium smegmatis ATCC607 after 42 hrs by serial agar dilution method
Procedure, shortened: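 Serial agar dilution MIC using Mueller–Hinton agar containing 5% glycerol; growth read after 42 h at 37 °C.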

[4] = test system: Micrococcus luteus; experiment: Antibacterial activity against Micrococcus luteus PCI1001 after 18 hrs by serial agar dilution method; conditions: PCI1001, 18 h; procedure, shortened: as §1
[5] = test system: Corynebacterium bovis; experiment: Antibacterial activity against Corynebacterium bovis 1810 after 18 hrs by serial agar dilution method; procedure, shortened: as §1
[6] = test system: Staphylococcus aureus; experiment: Antibacterial activity against Staphylococcus aureus Smith after 18 hrs by serial agar dilution method; procedure, shortened: as §1
[7] = test system: Enterococcus faecalis; experiment: Antibacterial activity against Enterococcus faecalis NCTC-12201 after 18 hrs by serial agar dilution method
Procedure, shortened: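 MIC by serial agar dilution on Mueller–Hinton agar supplemented with 5% sheep blood; plates incubated 18 hours at 37 °C under 5% CO₂ before reading.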

[8] = test system: Micrococcus luteus; experiment: Antibacterial activity against Micrococcus luteus FDA16 after 18 hrs by serial agar dilution method; procedure, shortened: as §1
[9] = test system: Staphylococcus aureus; experiment: Antibacterial activity against methicillin-resistant Staphylococcus aureus 5 after 18 hrs by serial agar dilution method; procedure, shortened: as §2
[10] = test system: Mycobacterium tuberculosis; experiment: Antibacterial activity against Mycobacterium tuberculosis H37Rv at 6.25 ug/ml by microplate Alamar blue assay
Procedure, shortened: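 M. tuberculosis H37Rv (ATCC 27294) grown in BACTEC 12B medium; microplate Alamar blue assay; growth inhibition rate recorded at 6.25 µg/mL.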

## NC[C@H]1O[C@@H](O[C@H]([C@H]2O[C@@H](n3ccc(=O)[nH]c3=O)[C@H](O)[C@@H]2O)[C@H](N)C(=O)N[C@@H](CO)C(=O)O)[C@H](O)[C@@H]1O
[1]
  MIC: > 100 µg/mL
[2]
  MIC: > 100 µg/mL
[3]
  MIC: 100 µg/mL (≈ 187 µM)
[4]
  MIC: > 100 µg/mL
[5]
  MIC: > 100 µg/mL
[6]
  MIC: > 100 µg/mL
[7]
  MIC: > 100 µg/mL
[8]
  MIC: > 100 µg/mL

## CCCCCCCCCCCCCCCC(=O)OC[C@@H]1NC(=O)[C@H]([C@H](O[C@@H]2O[C@H](CN)[C@@H](O)[C@H]2O)[C@H]2O[C@@H](n3ccc(=O)[nH]c3=O)[C@H](O)[C@@H]2O)NC1=O
[1]
  MIC: 25 µg/mL (≈ 33.1 µM)
[9]
  MIC: 100 µg/mL (≈ 132 µM)
[2]
  MIC: 100 µg/mL (≈ 132 µM)
[3]
  MIC: 100 µg/mL (≈ 132 µM)
[10]
  inhibition at 6.25 µg/mL: 35%
[4]
  MIC: 50 µg/mL (≈ 66.1 µM)
[5]
  MIC: 50 µg/mL (≈ 66.1 µM)
[6]
  MIC: 25 µg/mL (≈ 33.1 µM)
[7]
  MIC: 100 µg/mL (≈ 132 µM)
[8]
  MIC: 25 µg/mL (≈ 33.1 µM)

## CCCCCCCCCCCCCCCC(=O)OC[C@H](NC(=O)[C@@H](N)[C@H](O[C@@H]1O[C@H](CN)[C@@H](O)[C@H]1O)[C@H]1O[C@@H](n2ccc(=O)[nH]c2=O)[C@H](O)[C@@H]1O)C(=O)O
[1]
  MIC: 25 µg/mL (≈ 32.3 µM)
[9]
  MIC: 50 µg/mL (≈ 64.6 µM)
[2]
  MIC: 50 µg/mL (≈ 64.6 µM)
[3]
  MIC: 100 µg/mL (≈ 129 µM)
[10]
  inhibition at 6.25 µg/mL: 51%
[4]
  MIC: 25 µg/mL (≈ 32.3 µM)
[5]
  MIC: 12.5 µg/mL (≈ 16.2 µM)
[6]
  MIC: 25 µg/mL (≈ 32.3 µM)
[7]
  MIC: 50 µg/mL (≈ 64.6 µM)
[8]
  MIC: 50 µg/mL (≈ 64.6 µM)

## CCCCCCCCCCCCCCCC(=O)OC[C@@H](NC(=O)[C@@H](N)[C@H](O[C@@H]1O[C@H](CN)[C@@H](O)[C@H]1O)[C@H]1O[C@@H](n2ccc(=O)[nH]c2=O)[C@H](O)[C@@H]1O)C(=O)O
[1]
  MIC: 25 µg/mL (≈ 32.3 µM)
[9]
  MIC: 50 µg/mL (≈ 64.6 µM)
[2]
  MIC: 50 µg/mL (≈ 64.6 µM)
[3]
  MIC: 50 µg/mL (≈ 64.6 µM)
[10]
  inhibition at 6.25 µg/mL: 59%
[4]
  MIC: 12.5 µg/mL (≈ 16.2 µM)
[5]
  MIC: 12.5 µg/mL (≈ 16.2 µM)
[6]
  MIC: 25 µg/mL (≈ 32.3 µM)
[7]
  MIC: 50 µg/mL (≈ 64.6 µM)
[8]
  MIC: 50 µg/mL (≈ 64.6 µM)

## NC[C@H]1O[C@@H](O[C@H]([C@H]2O[C@@H](n3ccc(=O)[nH]c3=O)[C@H](O)[C@@H]2O)[C@H](N)C(=O)N[C@H](COC(=O)c2ccc(-c3ccccc3)cc2)C(=O)O)[C@H](O)[C@@H]1O
[1]
  MIC: > 100 µg/mL
[2]
  MIC: > 100 µg/mL
[3]
  MIC: 100 µg/mL (≈ 140 µM)
[10]
  inhibition at 6.25 µg/mL: 27%
[4]
  MIC: > 100 µg/mL
[5]
  MIC: > 100 µg/mL
[6]
  MIC: > 100 µg/mL
[7]
  MIC: > 100 µg/mL
[8]
  MIC: > 100 µg/mL

## NC[C@H]1O[C@@H](O[C@H]([C@H]2O[C@@H](n3ccc(=O)[nH]c3=O)[C@H](O)[C@@H]2O)[C@@H]2NC(=O)[C@@H](COC(=O)c3ccc(-c4ccccc4)cc3)NC2=O)[C@H](O)[C@@H]1O
[1]
  MIC: > 100 µg/mL
[2]
  MIC: > 100 µg/mL
[3]
  MIC: > 100 µg/mL
[10]
  inhibition at 6.25 µg/mL: 29%
[4]
  MIC: > 100 µg/mL
[5]
  MIC: > 100 µg/mL
[6]
  MIC: > 100 µg/mL
[7]
  MIC: > 100 µg/mL
[8]
  MIC: > 100 µg/mL

## NC[C@H]1O[C@@H](O[C@H]([C@H]2O[C@@H](n3ccc(=O)[nH]c3=O)[C@H](O)[C@@H]2O)[C@@H]2NC(=O)[C@H](COC(=O)c3ccc(-c4ccccc4)cc3)NC2=O)[C@H](O)[C@@H]1O
[1]
  MIC: > 100 µg/mL
[2]
  MIC: > 100 µg/mL
[3]
  MIC: 100 µg/mL (≈ 143 µM)
[10]
  inhibition at 6.25 µg/mL: 48%
[4]
  MIC: 100 µg/mL (≈ 143 µM)
[5]
  MIC: > 100 µg/mL
[6]
  MIC: > 100 µg/mL
[7]
  MIC: > 100 µg/mL
[8]
  MIC: > 100 µg/mL

## NC[C@H]1O[C@@H](O[C@H]([C@H]2O[C@@H](n3ccc(=O)[nH]c3=O)[C@H](O)[C@@H]2O)[C@H](N)C(=O)N[C@@H](COC(=O)c2ccc(-c3ccccc3)cc2)C(=O)O)[C@H](O)[C@@H]1O
[1]
  MIC: > 100 µg/mL
[2]
  MIC: > 100 µg/mL
[3]
  MIC: 100 µg/mL (≈ 140 µM)
[10]
  inhibition at 6.25 µg/mL: 52%
[4]
  MIC: 50 µg/mL (≈ 69.9 µM)
[5]
  MIC: 100 µg/mL (≈ 140 µM)
[6]
  MIC: > 100 µg/mL
[7]
  MIC: > 100 µg/mL
[8]
  MIC: > 100 µg/mL
